Test results as given in ChEMBL document CHEMBL3351677, “Design and synthesis of azaisoflavone analogs as phytoestrogen mimetics” (Eur J Med Chem, 2014).
Active and inactive are the calls of the source. No cut-off for these calls is given here.

Columns and labels:
CV-1 = experiment: Selectivity ratio of maximum activation of human ERbeta expressed in CV1 cells to maximum activation of human ERalpha expressed in CV1 cells; assay type: cell-based
In short: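 CV-1 cells held in phenol red-free DMEM with 5% stripped FBS for 3 days, seeded at 1.5 × 10⁵ cells/well. Next day they were co-transfected for 6 h with 30 ng hERα or hERβ plus 100 ng ERE-luciferase, with a β-galactosidase vector for normalization. Treated 24 h, then luciferase read, β-gal absorbance at 410 nm. Each subtype's activation expressed relative to maximum with 20 nM E2; at least three experiments.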

MCF7 [1] = experiment: Stimulation of growth in human MCF7 cells at 5 to 20 uM after 4 days by MTT assay; assay type: functional, cell-based
In short: (§1)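 MCF-7 cells kept in DMEM with 10% FBS, then held 3 days in phenol red-free DMEM with 5% charcoal-dextran stripped FBS. Seeded at 1.5 × 10³ cells/well for 24 h, then treated with samples for 4 days; 0.1 nM E2 and 100 nM ICI served as controls. MTT (5 mg/mL in PBS) was added for 2 h, formazan dissolved in DMSO and absorbance read. Three independent experiments, mean ± SD, Dunnett test.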

MCF7 [2] = experiment: Growth inhibition in human MCF7 cells at 50 to 100 uM after 4 days by MTT assay; assay type: functional, cell-based; in short: as §1
Homo sapiens = organism: Homo sapiens; experiment: Selectivity ratio of maximum inhibition of recombinant human ERbeta to maximum inhibition of recombinant human ERalpha by competitive binding assay
In short: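 Competitive binding with [³H]-E2 (1 nM) for ERα and ERβ. Bound and free ligand separated by centrifugation at 12,000 × g for 2 min; supernatant radioactivity counted by liquid scintillation. Bound [³H]-E2 expressed relative to maximum receptor-bound ligand (10⁻⁷ M E2), versus 0.1% DMSO control; at least three separate experiments.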

MCF7 [3] = experiment: Growth inhibition in human MCF7 cells at 5 to 100 uM after 4 days by MTT assay; assay type: functional, cell-based; in short: as §1
MCF7 [4] = experiment: Growth inhibition in human MCF7 cells at 20 to 100 uM after 4 days by MTT assay; assay type: functional, cell-based; in short: as §1
MCF7 [5] = experiment: Stimulation of growth in human MCF7 cells at 0.1 to 20 uM after 4 days by MTT assay; assay type: functional, cell-based; in short: as §1

SMILES: CCn1cc(-c2ccc(O)cc2)c(=O)c2c(O)cc(O)cc21
- Selectivity ratio (CV-1): 0.8
- Activity (MCF7 [1]): Active
- growth inhibition (GI) (MCF7 [2]): Active
- Selectivity ratio (Homo sapiens): 1.6

SMILES: CCCn1cc(-c2ccc(O)cc2)c(=O)c2ccccc21
- Selectivity ratio (CV-1): 0.5
- Activity (MCF7 [1]): Active
- growth inhibition (GI) (MCF7 [2]): Active

SMILES: CCCn1cc(-c2ccc(O)cc2)c(=O)c2ccc(O)cc21
- Selectivity ratio (CV-1): 1.6
- Activity (MCF7 [1]): Active
- growth inhibition (GI) (MCF7 [2]): Active

SMILES: Cn1cc(-c2ccc(O)cc2)c(=O)c2c(O)cc(O)cc21
- Selectivity ratio (CV-1): 1.3
- Activity (MCF7 [1]): Active
- growth inhibition (GI) (MCF7 [2]): Active
- Selectivity ratio (Homo sapiens): 2.6

SMILES: CC(C)CCn1cc(-c2ccc(O)cc2)c(=O)c2ccc(O)cc21
- Selectivity ratio (CV-1): 3.4
- growth inhibition (GI) (MCF7 [3]): Active

SMILES: O=c1c(-c2ccc(O)cc2)cn(Cc2ccccc2)c2cc(O)ccc12
- Selectivity ratio (CV-1): 1
- growth inhibition (GI) (MCF7 [3]): Active

SMILES: O=c1c(-c2ccc(O)cc2)coc2cc(O)cc(O)c12
- growth inhibition (GI) (MCF7 [4]): Active
- Activity (MCF7 [5]): Active

SMILES: O=c1c(-c2ccc(O)cc2)c[nH]c2cc(O)cc(O)c12
- Selectivity ratio (CV-1): 2.9
- Activity (MCF7 [1]): Active
- growth inhibition (GI) (MCF7 [2]): Active
- Selectivity ratio (Homo sapiens): 12

SMILES: CCn1cc(-c2ccc(O)cc2)c(=O)c2ccc(O)cc21
- Selectivity ratio (CV-1): 2.9
- Activity (MCF7 [1]): Active
- growth inhibition (GI) (MCF7 [2]): Active

SMILES: O=c1c(-c2ccc(O)cc2)c[nH]c2cc(O)ccc12
- Selectivity ratio (CV-1): 1.3

SMILES: CCCn1cc(-c2ccc(O)cc2)c(=O)c2c(O)cc(O)cc21
- Selectivity ratio (CV-1): 0.3
- growth inhibition (GI) (MCF7 [3]): Active
- Selectivity ratio (Homo sapiens): 1.4

SMILES: Cn1cc(-c2ccc(O)cc2)c(=O)c2ccc(O)cc21
- Selectivity ratio (CV-1): 6.4
